The source of these data is ChEMBL document CHEMBL1142234, “Structure-based discovery of an inhibitor of Arf activation by Sec7 domains through targeting of protein-protein complexes” (Proc Natl Acad Sci U S A, 2007).

SMILES strings stand for the structures. pKd, pKi: −log10 of the molar value. Calls of active or inactive are those of the source. The calls are words filed in the database; no cut-off is given here.

Assay [1] deals with ADP-ribosylation factor 6 (Homo sapiens) (UniProt P62330). The experiment in a line: Inhibition of ARNO-stimulated nucleotide exchange of Arf6. Summed up: (§1)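 GDP-loaded Arf isoforms truncated of the N-terminal helix (1 μM) with 50 nM Sec7 GEF. Runs were done with or without 150 μM inhibitor, preincubated 5 min, at 37°C in Tris pH 8/NaCl/MgCl2/2-mercaptoethanol buffer. Reaction was started with 2 μM mGTP and nucleotide exchange followed by time-resolved fluorescence.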

Assay [2] can be described thus: Inhibition of delta14 Arf5 activation stimulated by Sec7 domain of BIG1.
Assay [3] has as its target ADP-ribosylation factor 1 (Homo sapiens) (UniProt P84077). Put plainly: Inhibition of ARNO-stimulated nucleotide exchange of Arf1. The procedure, abridged: as §1
Assay [4] addresses ADP-ribosylation factor 5 (Homo sapiens) (UniProt P84085). The experiment in a line: Inhibition of ARNO-stimulated nucleotide exchange of Arf5. The procedure, abridged:
as §1

A short description of assay [5]: Inhibition of mGDP/GTP exchange on delta17 Arf1 at 150 uM.
A short description of assay [6]: Inhibition of GTP binding to Arf-ARNO complex. Summed up:
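Nucleotide-free Arf1/ARNO complex made by removing GDP with alkaline phosphatase (20 units) plus 2 mM EDTA. GTP binding to the complex (0.2 μM) started with 1 μM mGTP, with or without 150 μM inhibitor. Mant fluorescence read at 37°C in Tris pH 8 buffer with MgCl2; mean ± SD of ≥3 experiments.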

Assay [7] can be described thus: Inhibition of delta17 Arf1 activation stimulated by Sec7 domain of BIG1.
The species entered for assay [8] is Homo sapiens. The experiment in a line: Effect on activation of human RhoA/Gef337 at 150 uM. The procedure, abridged: (§2)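 Specificity panel: each small GTPase (1 μM, GST-fused RhoG or RhoA) with its GEF (50 nM; DH1 domain of TRIO or DH domain of GEF337), with or without 150 μM inhibitor. Exchange started with 2 μM mGTP and followed by time-resolved fluorescence.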

Assay [9] is filed under the species Homo sapiens. Put plainly: (§3) Inhibition of human Arf-GDP-ARNO complex at 100 uM by fluorescence anisotropy. Summed up: (§4)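 Alexa 488 N-terminally labelled [Δ17]Arf1-GDP was held at 10 nM and titrated by serial dilution of wild-type ARNO Sec7, starting at 400 μM, with or without 100 μM inhibitor.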
In general terms: Polarisation of emitted light reports the rotation of a fluorescent probe.

In assay [10] the test system is HeLa. The experiment in a line: Inhibition of endogenous Arf activation in human HeLa cells. The format is cell-based. Summed up:
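Activation of endogenous Arf proteins in HeLa cells was measured by pull-down of GTP-loaded Arf through binding to the GGA3 effector.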

The target of assay [11] is ADP-ribosylation factor 1 (Homo sapiens) (UniProt P84077). The experiment in a line: Reduction in nucleotide exchange on Arf1 using ARNO4M. Summed up:
(§5)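 [Δ17]Arf1 lacking its N-terminal helix, GDP-loaded, with the BFA-sensitised Sec7 domain of human ARNO (4 mutations). Inhibitor was preincubated 5 min, then GTP or mGTP was added. Apparent rate constants were fitted. Means ± SD of ≥3 independent experiments.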

Assay [12] relates to HeLa. The experiment in a line: Dispersion of cis golgi marker KDEL in human HeLa cells at 100 uM for 2 hrs. Format: functional, cell-based. The procedure, abridged:
(§6)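 HeLa cells were exposed 2 h to 100 μM compound, with 0.5% DMSO as vehicle control, then fixed. Primary antibody was applied overnight at 4°C in PBS/0.25% BSA/0.01% Tween 20/0.01% saponin: TGN46 1:200, βCOP 1:100, KDEL receptor 1:500. Alexa 488 secondary was applied 20 min at room temperature. Marker localisation was imaged by confocal microscopy.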

Assay [13] deals with MDCK. The experiment in a line: Inhibition of rate of migration in MDCK cells expressing wild type ARNO. The format is functional, cell-based. The conditions noted are these: Canis lupus familiaris. Summed up: (§7)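 MDCK cells carrying tetracycline-repressible myc-wt-ARNO were grown as monolayers on collagen I and scratch-wounded. Cells were kept in MEM/5% FBS with or without compound. Doxycycline at 20 ng/ml repressed the transgene (endogenous ARNO only); without it, wt-ARNO was expressed. Wound closure was imaged every 5 min for 16 h at 37°C. Rate (μm2/h) was taken from hourly area increments over 8 h. Means ± SD of ≥3 experiments.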

Assay [14] deals with HeLa. The experiment in a line: Dispersion of trans golgi marker TGN46 in human HeLa cells at 100 uM for 2 hrs. The format is functional, cell-based. Summed up: as §6
Assay [15] relates to MDCK. The experiment in a line: Inhibition of rate of migration of MDCK cells expressing endogenous levels of ARNO. The conditions noted are these: Canis lupus familiaris. The format is functional, cell-based. The procedure, abridged:
as §7

Assay [16] concerns MDCK. The experiment in a line: Increase in rate of migration of MDCK cells expressing wild type ARNO relative to non-induced wild type ARNO cells. The format is functional, Canis lupus familiaris. Summed up:
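MDCK cells stably carrying N-terminal c-myc wt-ARNO under a tetracycline-repressible transactivator, grown on collagen I (3 μg/ml). Confluent monolayers were scratch-wounded, then kept in MEM/5% FBS with 20 ng/ml doxycycline (repressed) or without it (induced). Time-lapse imaging every 5 min for 16 h at 37°C, 5% CO2. Wound-area rate (μm2/h) was taken over 1-h intervals for 8 h; mean ± SD, ≥3 experiments.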

For assay [17], the species on record is Homo sapiens. Put plainly: Effect on activation of human RhoG/TriD1 at 150 uM. Summed up:
as §2

Assay [18] concerns HeLa. The experiment in a line: Dispersion of cis golgi marker betaCoP in human HeLa cells at 100 uM for 2 hrs. Format: functional, cell-based. The procedure, abridged: as §6
Assay [19] can be described thus: Inhibition of mGTP/GTP exchange on delta17 Arf1 at 150 uM.
Assay [20] is described as follows: as §3. Summed up: as §4
The nature of assay [21]: Inhibition of delta17 Arf1 using ARNO4M. The conditions noted are these: read-out: Ki app. Summed up:
as §5

Sequence of ADP-ribosylation factor 1 (Homo sapiens) (P84077 whole entry, the tested form may be a part): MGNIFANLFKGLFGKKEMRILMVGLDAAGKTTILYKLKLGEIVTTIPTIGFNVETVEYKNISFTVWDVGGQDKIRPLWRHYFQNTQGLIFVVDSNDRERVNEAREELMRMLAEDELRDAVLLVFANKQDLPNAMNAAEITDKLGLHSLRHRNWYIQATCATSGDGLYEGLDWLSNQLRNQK
Sequence of ADP-ribosylation factor 5 (Homo sapiens) (P84085 whole entry): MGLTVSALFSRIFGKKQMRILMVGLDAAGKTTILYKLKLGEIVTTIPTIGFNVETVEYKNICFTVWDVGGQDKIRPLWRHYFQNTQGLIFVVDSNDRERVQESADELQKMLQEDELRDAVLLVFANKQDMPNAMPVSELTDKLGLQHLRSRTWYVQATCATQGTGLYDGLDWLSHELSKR
Sequence of ADP-ribosylation factor 6 (Homo sapiens) (P62330 whole entry, the tested form may be a part, canonical isoform): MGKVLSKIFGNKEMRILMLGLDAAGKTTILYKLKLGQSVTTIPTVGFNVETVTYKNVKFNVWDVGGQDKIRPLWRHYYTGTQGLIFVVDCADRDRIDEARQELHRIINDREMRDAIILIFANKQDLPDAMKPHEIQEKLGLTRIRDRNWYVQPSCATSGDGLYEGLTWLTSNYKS

Consider `O=[N+]([O-])c1ccc(Nc2c([N+](=O)[O-])ccc3c2=NC2(CCCCC2)N=3)cc1`, for which the outcome (in assay [1]; in the assay filed under Homo sapiens [9]) was inactive. In addition, the outcome (in assay [2]; in assay [3]; in assay [4]; in assay [7]; with HeLa [10]; in the assay on HeLa [12]) was Active. The outcome in the assay on MDCK [13], in the assay with HeLa [14], with MDCK [15] and in the assay with HeLa [18] was Active. Moreover, the Kapp came out at 0.0004 s⁻¹ in [5], 0.085 s⁻¹ in [6], 0.0078 s⁻¹ in assay [11] and 0.0005 s⁻¹ in assay [19]. Also, the Activity was 0.0028 s⁻¹ in the assay filed under Homo sapiens [8], 54% in the assay on MDCK [16] and 0.003 s⁻¹ in the assay filed under Homo sapiens [17].

As to `C[C@H]1CCC/C=C/[C@@H]2C[C@H](O)C[C@H]2[C@H](O)/C=C/C(=O)O1` [BREFELDIN A], the pKd (in general, the negative decadic logarithm of the Kd, by convention in mol/L) in assay [20] was 5.07. Also, the result in the assay with HeLa [12] and with HeLa [18] was Active. For the same molecule, the pKi (commonly the Ki on a negative log10 scale, so that one unit is a factor of ten) in assay [21] is 4.82.
